Tests used:
A549 = experiment: Cytotoxicity against human A549 cells after 72 hrs by MTT assay; assay type: functional, cell-based
Summary of the method: (§1)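 Cells were grown in MEM with 10% FBS. About 4 × 10³ cells per well were seeded and held 24 h at 37 °C in 5% CO₂, then exposed to compound at the indicated final concentrations for 72 h. MTT was added at 5 µg/mL final for 4 h at 37 °C, and formazan was dissolved in DMSO. Absorbance was read at 492 nm against 630 nm reference. Each compound was tested three times per line, and IC₅₀ values were averaged.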

MCF7 = experiment: Cytotoxicity against human MCF7 cells after 72 hrs by MTT assay; assay type: functional, cell-based; summary of the method: as §1
[1] = Cytotoxicity against human PC3 cells after 72 hrs by MTT assay; assay type: functional, cell-based, PC-3; summary of the method: as §1
HeLa = experiment: Cytotoxicity against human HeLa cells after 72 hrs by MTT assay; assay type: functional, cell-based; summary of the method: as §1
[2] = target: Vascular endothelial growth factor receptor 2 (Homo sapiens, UniProt P35968); experiment: Inhibition of VEGFR2 (unknown origin) using FAM-labeled peptide as substrate preincubated for 10 mins followed by addition of substrate by mobility shift assay
Summary of the method: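 Mobility-shift kinase assay. Compounds were serially diluted in 100% DMSO and combined with enzyme for 10 min at room temperature. FAM-labeled peptide plus ATP was then added and incubated at 28 °C. The reaction was stopped with EDTA-containing buffer. Conversion was read on Caliper, and % inhibition = (max − conversion)/(max − min) × 100. IC₅₀ was averaged from at least two experiments.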

[3] = target: Epidermal growth factor receptor (Homo sapiens, UniProt P00533); experiment: Inhibition of EGFR (unknown origin) using FAM-labeled peptide as substrate preincubated for 10 mins followed by addition of substrate by mobility shift assay
[4] = Cytotoxicity against human NSCLC cells; assay type: functional, cell-based
[5] = Homo sapiens, MCF7, 72 h, read-out: IC50
[6] = Homo sapiens, PC-3, 72 h, read-out: IC50
[7] = Homo sapiens, A549, 72 h, read-out: IC50

Sequence of Epidermal growth factor receptor (P00533 whole entry): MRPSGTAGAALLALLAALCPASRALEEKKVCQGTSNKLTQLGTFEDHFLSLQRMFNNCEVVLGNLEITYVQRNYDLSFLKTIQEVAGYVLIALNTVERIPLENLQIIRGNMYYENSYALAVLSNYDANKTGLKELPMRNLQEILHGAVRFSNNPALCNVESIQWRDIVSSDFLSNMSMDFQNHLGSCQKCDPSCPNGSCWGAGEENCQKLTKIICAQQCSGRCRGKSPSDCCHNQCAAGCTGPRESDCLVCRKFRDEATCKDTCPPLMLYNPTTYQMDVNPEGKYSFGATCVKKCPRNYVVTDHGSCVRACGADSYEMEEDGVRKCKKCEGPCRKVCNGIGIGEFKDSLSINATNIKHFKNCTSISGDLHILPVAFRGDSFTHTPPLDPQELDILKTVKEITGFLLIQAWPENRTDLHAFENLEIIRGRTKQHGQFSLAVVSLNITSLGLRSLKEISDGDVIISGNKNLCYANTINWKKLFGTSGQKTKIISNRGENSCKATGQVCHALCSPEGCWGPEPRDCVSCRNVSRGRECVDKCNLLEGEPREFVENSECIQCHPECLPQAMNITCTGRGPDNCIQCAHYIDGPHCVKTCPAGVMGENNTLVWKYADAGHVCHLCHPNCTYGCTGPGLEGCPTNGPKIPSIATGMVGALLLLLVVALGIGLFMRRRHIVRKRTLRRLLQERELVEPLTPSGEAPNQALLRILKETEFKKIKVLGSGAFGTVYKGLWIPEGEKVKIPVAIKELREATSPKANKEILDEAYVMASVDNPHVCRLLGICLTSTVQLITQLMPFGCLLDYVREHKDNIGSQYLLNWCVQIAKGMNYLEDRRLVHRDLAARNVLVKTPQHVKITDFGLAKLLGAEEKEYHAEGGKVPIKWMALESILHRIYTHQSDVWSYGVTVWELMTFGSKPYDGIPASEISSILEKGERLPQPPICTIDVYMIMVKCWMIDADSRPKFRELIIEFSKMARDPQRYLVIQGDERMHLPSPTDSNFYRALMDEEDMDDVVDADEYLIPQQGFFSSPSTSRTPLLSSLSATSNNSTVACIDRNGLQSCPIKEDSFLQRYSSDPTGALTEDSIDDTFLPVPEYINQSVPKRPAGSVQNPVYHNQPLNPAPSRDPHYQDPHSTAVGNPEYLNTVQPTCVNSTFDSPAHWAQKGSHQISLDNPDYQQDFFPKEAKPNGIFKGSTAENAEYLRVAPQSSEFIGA
Sequence of Vascular endothelial growth factor receptor 2 (P35968 whole entry): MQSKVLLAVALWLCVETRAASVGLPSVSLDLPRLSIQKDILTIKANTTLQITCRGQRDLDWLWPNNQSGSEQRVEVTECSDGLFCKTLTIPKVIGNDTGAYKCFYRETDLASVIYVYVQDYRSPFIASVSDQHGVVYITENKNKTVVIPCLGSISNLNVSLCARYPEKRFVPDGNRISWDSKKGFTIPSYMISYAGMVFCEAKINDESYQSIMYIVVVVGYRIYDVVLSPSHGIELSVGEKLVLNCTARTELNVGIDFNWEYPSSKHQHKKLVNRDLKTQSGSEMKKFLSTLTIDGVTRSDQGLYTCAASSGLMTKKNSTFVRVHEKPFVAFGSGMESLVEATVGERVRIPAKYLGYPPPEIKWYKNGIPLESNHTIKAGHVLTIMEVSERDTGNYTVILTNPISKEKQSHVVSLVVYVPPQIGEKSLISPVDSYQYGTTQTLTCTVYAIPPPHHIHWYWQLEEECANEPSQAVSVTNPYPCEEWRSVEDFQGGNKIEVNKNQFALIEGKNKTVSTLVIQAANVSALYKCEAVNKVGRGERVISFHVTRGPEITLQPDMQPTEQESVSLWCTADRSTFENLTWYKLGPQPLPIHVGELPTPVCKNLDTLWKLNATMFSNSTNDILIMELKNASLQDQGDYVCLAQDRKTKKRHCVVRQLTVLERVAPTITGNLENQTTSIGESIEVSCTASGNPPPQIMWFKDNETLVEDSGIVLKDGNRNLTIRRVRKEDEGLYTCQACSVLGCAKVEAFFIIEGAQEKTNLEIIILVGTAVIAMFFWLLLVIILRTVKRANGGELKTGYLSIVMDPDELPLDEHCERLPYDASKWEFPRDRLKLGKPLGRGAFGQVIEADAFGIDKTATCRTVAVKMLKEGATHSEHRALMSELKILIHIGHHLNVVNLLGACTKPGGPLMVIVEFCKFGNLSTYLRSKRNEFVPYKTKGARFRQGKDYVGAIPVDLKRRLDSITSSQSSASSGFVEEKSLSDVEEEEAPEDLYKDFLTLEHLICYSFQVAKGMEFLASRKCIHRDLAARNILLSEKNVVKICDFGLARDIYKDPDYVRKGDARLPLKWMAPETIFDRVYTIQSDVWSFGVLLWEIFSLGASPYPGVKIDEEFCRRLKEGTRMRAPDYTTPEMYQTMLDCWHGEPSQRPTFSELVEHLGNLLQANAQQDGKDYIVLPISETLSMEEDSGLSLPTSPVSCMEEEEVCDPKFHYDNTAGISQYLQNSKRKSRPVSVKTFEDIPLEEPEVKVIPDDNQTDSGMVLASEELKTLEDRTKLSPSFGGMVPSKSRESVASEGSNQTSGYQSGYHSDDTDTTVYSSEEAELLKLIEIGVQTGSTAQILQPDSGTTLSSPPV

IC50 [2]	IC50 [3]	SMILES	IC50 (A549; a549)	IC50 (MCF7; [5])	IC50 [1, 6]	IC50 (A549; [7])	IC50 (HeLa)	IC50 (MCF7; mcf7)	IC50 ([1]; pc-3)	IC50 [4]
–	–	N#Cc1ccc(/C=C/C(=O)Nc2cc3c(Nc4ccc(F)c(Cl)c4)ncnc3cc2O[C@H]2CCOC2)cc1	Not Active	9.83 µM	36.6 µM	–	–	–	–	–
–	–	O=C(/C=C/c1cccc(Cl)c1Cl)Nc1cc2c(Nc3ccc(F)c(Cl)c3)ncnc2cc1O[C@H]1CCOC1	–	30.1 µM	27.5 µM	23.2 µM	30.5 µM	–	–	–
–	–	COc1cc2ncnc(Nc3ccc(F)c(Cl)c3)c2cc1NC(=O)/C=C/c1ccc(F)cc1Cl	Not Active	–	32.7 µM	–	–	Not Active	–	–
–	–	O=C(/C=C/c1ccc(Br)cc1)Nc1cc2c(Nc3ccc(F)c(Cl)c3)ncnc2cc1O[C@H]1CCOC1	–	32.4 µM	28.2 µM	35.3 µM	27.4 µM	–	–	–
–	–	COc1cc(/C=C/C(=O)Nc2cc3c(Nc4ccc(F)c(Cl)c4)ncnc3cc2O[C@H]2CCOC2)cc(OC)c1	–	30.3 µM	25.6 µM	10.8 µM	34.2 µM	–	–	–
–	–	COc1cc2ncnc(Nc3ccc(F)c(Cl)c3)c2cc1NC(=O)/C=C/c1cc(OC)c(OC)c(OC)c1	Not Active	–	38.2 µM	–	–	Not Active	–	–
–	–	O=C(/C=C/c1ccc([N+](=O)[O-])cc1)Nc1cc2c(Nc3ccc(F)c(Cl)c3)ncnc2cc1O[C@H]1CCOC1	–	26.7 µM	22.8 µM	12 µM	27.4 µM	–	–	–
–	–	O=C(/C=C/c1ccccc1[N+](=O)[O-])Nc1cc2c(Nc3ccc(F)c(Cl)c3)ncnc2cc1O[C@H]1CCOC1	–	28.4 µM	7.76 µM	8.82 µM	29.6 µM	–	–	–
–	–	COc1cc2ncnc(Nc3ccc(F)c(Cl)c3)c2cc1NC(=O)/C=C/c1ccc(C#N)cc1	Not Active	–	–	–	–	Not Active	Not Active	–
0.886 µM	0.0091 µM	COc1ccc(/C=C/C(=O)Nc2cc3c(Nc4ccc(F)c(Cl)c4)ncnc3cc2O[C@H]2CCOC2)cc1	–	5.07 µM	2.24 µM	3.05 µM	34.6 µM	–	–	–
–	–	COc1cc(/C=C/C(=O)Nc2cc3c(Nc4ccc(F)c(Cl)c4)ncnc3cc2O[C@H]2CCOC2)cc(OC)c1O	–	30.5 µM	26.5 µM	26.9 µM	27.4 µM	–	–	–
–	–	COc1ccc(OC)c(/C=C/C(=O)Nc2cc3c(Nc4ccc(F)c(Cl)c4)ncnc3cc2O[C@H]2CCOC2)c1	–	36.3 µM	8.73 µM	7.3 µM	26.8 µM	–	–	–
–	–	COc1ccc(OC)c(/C=C/C(=O)Nc2cc3c(Nc4ccc(F)c(Cl)c4)ncnc3cc2OC)c1	–	34.2 µM	28.6 µM	11.2 µM	–	–	–	–
–	–	COc1cc(/C=C/C(=O)Nc2cc3c(Nc4ccc(F)c(Cl)c4)ncnc3cc2OC)cc(OC)c1	Not Active	38.5 µM	–	–	–	–	Not Active	–
–	–	COc1cc(/C=C/C(=O)Nc2cc3c(Nc4ccc(F)c(Cl)c4)ncnc3cc2O[C@H]2CCOC2)cc(OC)c1OC	–	28.4 µM	20.5 µM	4.15 µM	24.5 µM	–	–	–
–	–	COc1cc2ncnc(Nc3ccc(F)c(Cl)c3)c2cc1NC(=O)/C=C/c1ccccc1[N+](=O)[O-]	–	36.5 µM	14.3 µM	33.2 µM	–	–	–	–
–	–	COc1ccc(/C=C/C(=O)Nc2cc3c(Nc4ccc(F)c(Cl)c4)ncnc3cc2OC)c(OC)c1	–	36.6 µM	38.5 µM	33.2 µM	–	–	–	–
–	–	COc1ccc(/C=C/C(=O)Nc2cc3c(Nc4ccc(F)c(Cl)c4)ncnc3cc2O[C@H]2CCOC2)c(OC)c1	–	28.6 µM	2.76 µM	9.35 µM	26.4 µM	–	–	–
–	–	COc1ccc(/C=C/C(=O)Nc2cc3c(Nc4ccc(F)c(Cl)c4)ncnc3cc2OC)cc1	Not Active	–	–	–	–	Not Active	Not Active	–
–	–	O=C(/C=C/c1ccc(F)cc1Cl)Nc1cc2c(Nc3ccc(F)c(Cl)c3)ncnc2cc1O[C@H]1CCOC1	–	26.2 µM	7.15 µM	5.19 µM	37.5 µM	–	–	–
–	–	CN(C)C/C=C/C(=O)Nc1cc2c(Nc3ccc(F)c(Cl)c3)ncnc2cc1O[C@H]1CCOC1 [AFATINIB]	–	5.83 µM	4.1 µM	0.05 µM	6.81 µM	–	–	0.0005 µM
–	–	O=C(/C=C/c1cc(Br)c(O)c(Br)c1)Nc1cc2c(Nc3ccc(F)c(Cl)c3)ncnc2cc1O[C@H]1CCOC1	–	30.6 µM	25.5 µM	28.8 µM	27.7 µM	–	–	–
0.478 µM	0.0036 µM	COc1ccc(/C=C/C(=O)Nc2cc3c(Nc4ccc(F)c(Cl)c4)ncnc3cc2O[C@H]2CCOC2)c(OC)c1OC	–	4.65 µM	7.67 µM	0.07 µM	4.83 µM	–	–	–
